Apaf-1 inh: inhibitors of human Apaf-1 apoptosome; O14727; inhibition, % at 20 µM; 0.71% of 330,000 active; reconstituted apoptosome caspase-3 activity, DEVD-Rh110 fluorescence; active = inhibition of at least 40% at 20 µM;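 also: plate controls were DMSO wells for no effect and DEVD-CHO caspase inhibitor wells for full effect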
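System: reconstituted apoptosome with Apaf-1, cytochrome c, caspase-9, procaspase-3, dATP; Signal: Rh110 fluorescence intensity; Schedule: 30 min compound preincubation, 50 min activation, room temperature; Reagent: cytochrome c trigger plus (Z-DEVD)2-Rh110 caspase-3 substrate.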
TDP2 absorb: blocks human TDP2 phosphodiesterase activity | recombinant TDP2, T5PNP hydrolysis, p-nitrophenol absorbance 415 nm | AID 720702 | inhibition, % at 12.8 µM | O95551 | 0.34% of 370,000 active;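 active = inhibition above the mean of all tested compounds plus 3 SD, set per campaign, cut at about 25% in these data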;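 also: 0% = DMSO with enzyme and 100% = buffer with substrate but no TDP2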
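System – recombinant human TDP2 · Quantity – TDP2 enzyme at 120 nM final · Doses – single concentration, 12.8 µM nominal, with 1% DMSO · Incubation – 2 h at 37 °C · Measured by – epi absorbance of p-nitrophenol freed from T5PNP by hydrolysis · Read-out – % inhibition relative to enzyme-containing and enzyme-free wells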
PAFAH2 FP inh: inhibitors of human PAFAH2 | 0.99% of 340,000 active | Q99487 | inhibition, % at 3.39 µM | recombinant PAFAH2, FP-rhodamine activity probe, fluorescence polarization;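 active = inhibition above the mean over all tested compounds plus 3 SD, cut at about 30% in these data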;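 also: inhibitors block probe labeling of enzyme so polarization drops; 0% = enzyme with DMSO and 100% = wells lacking PAFAH2 protein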
PAFAH1B3 inh: blocks human PAF acetylhydrolase 1B catalytic subunit 3; Q15102; recombinant PAFAH1B3, FP-rhodamine probe, fluorescence polarization; inhibition, % at 3.39 µM; 0.28% of 340,000 active; AID 492972;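 active = inhibition above the screen-wide average of all tested compounds plus 3 SD, cut at about 25% in these data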;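 also: 0% = enzyme with DMSO only and 100% = wells lacking PAFAH1B3 protein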
Target sequence (Q15102 whole entry, looked up): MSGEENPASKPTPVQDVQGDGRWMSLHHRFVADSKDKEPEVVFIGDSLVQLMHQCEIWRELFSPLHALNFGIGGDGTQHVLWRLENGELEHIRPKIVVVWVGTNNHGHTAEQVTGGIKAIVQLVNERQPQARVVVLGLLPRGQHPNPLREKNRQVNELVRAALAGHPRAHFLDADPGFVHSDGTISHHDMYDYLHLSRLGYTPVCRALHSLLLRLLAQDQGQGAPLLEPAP
PAFAH1B2 FP inh: inhibitors of human PAFAH1B2; P68402; recombinant PAFAH1B2, FP-rhodamine activity probe, fluorescence polarization; inhibition, % at 3.39 µM; 1.2% of 340,000 active; AID 492953;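 active = inhibition above the mean of all tested compounds plus 3 SD, cut at about 24% in these data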;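 also: 0% = enzyme with DMSO and 100% = wells lacking PAFAH1B2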
Target sequence (P68402 whole entry, looked up): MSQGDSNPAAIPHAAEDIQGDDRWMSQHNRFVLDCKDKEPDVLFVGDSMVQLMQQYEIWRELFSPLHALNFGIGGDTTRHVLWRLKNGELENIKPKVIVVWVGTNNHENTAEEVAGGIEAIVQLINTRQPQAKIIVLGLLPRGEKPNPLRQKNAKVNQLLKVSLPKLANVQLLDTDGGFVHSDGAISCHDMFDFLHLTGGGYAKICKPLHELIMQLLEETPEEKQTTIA
PAFAH2 confirm: confirmation of human PAFAH2 inhibitors. 65% of 2,300 active. inhibition, % at 3.39 µM. recombinant PAFAH2, FP-rhodamine activity probe, fluorescence polarization. shares compounds with PAFAH2 FP inh;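 active = mean inhibition over three repeats above a set limit taken from the earlier primary screen, cut at about 30% in these data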;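 also: inhibitor blocks binding of rhodamine activity probe so polarization falls; 0% = enzyme with DMSO and 100% = wells lacking PAFAH2 protein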
* hit, by the source's call; / = no result given. Compounds with a hit are over-represented: about 2.3% of the library has one in this group of screens.

SMILES	Apaf-1 inh	TDP2 absorb	PAFAH2 FP inh	PAFAH1B3 inh	PAFAH1B2 FP inh	PAFAH2 confirm
COc1ccccc1/C=C/C(=O)OCC(=O)NC(=O)NC1CCCC1	24	6	58*	-6	5	44*
COc1cc(NC(=O)C2CCN(c3nnc(-n4cccc4)s3)CC2)cc(OC)c1	/	7	/	/	/	/
CC(C)(C)SC(=O)CC1NS(=O)(=O)OCC1NC(=O)OCC(Cl)(Cl)Cl (stereo unspecified)	6	-8	49*	5	4	34*
C#CCNC(=O)C[C@H]1C[C@@]2(C(=O)OC)C(=C[C@H](C(C)C)O[C@@H]2C2CC2)N(CCCCCCCC)C1=O	/	-5	/	/	/	/
Nc1c(-c2cccc(Cl)c2)cnn1-c1ccccc1	9	-6	2	-3	3	/
O=[N+]([O-])c1ccccc1/C=C/C1Nc2cccc3cccc(c23)N1	/	-2	/	/	/	/
CCN(CC)S(=O)(=O)c1ccc(N2CCOCC2)c(NC(=O)Cc2cccc3ccccc23)c1	20	5	60*	6	-7	45*
Cc1cc(C)cc(NC(=O)[C@H](Cc2c[nH]c3ccccc23)NC(=O)[C@@H]2Cc3ccccc3CN2)c1	17	8	-9	0	-1	/
Cc1ccccc1NC(=O)Cc1nc(-c2c[nH]c(C(=O)N3CCCC3)c2)cs1	4	2	40*	-1	3	13
Cc1nc(CNS(=O)(=O)c2cccc(F)c2)cs1	-15	2	9	1	-4	/
COc1cc(/C=C/C(=O)OCC(=O)Nc2cc(S(=O)(=O)N3CCCCC3)ccc2C)ccc1O	-16	-9	75*	-5	-2	79*
CCS(=O)(=O)c1ccc(O)c(NC(=O)Nc2ccccc2)c1	2	1	45*	-5	3	29
O=c1[nH]c2cc(C(F)(F)F)ccc2n1-c1cc(C(F)(F)F)ccc1O	1	11	49*	-3	2	42*
C[C@@H]1OC(C2CCCCC2)N(C)[C@H]2C[C@H]3c4cc(N5CCOCC5)ccc4CCN3C[C@@H]12 (stereo partly specified)	/	0	/	/	/	/
Cc1sc2nc(-c3cccs3)oc(=O)c2c1C	19	0	63*	-2	-3	67*
CCc1nc(N)c(C#N)c(-c2ccc(O)c(OC)c2)c1C	3	-3	-3	4	-3	/
CC1CCCCC1NC(=O)COC(=O)c1ccc2ncsc2c1 (stereo unspecified)	-9	-15	84*	11	7	78*
COc1ccc(/C=C/C(=O)OCC(=O)N2CCCCCC2)c(OC)c1	0	4	44*	-11	1	36*
CC1(C)Oc2ccc(C(=O)NCCCN3CCCC3)cc2NC1=O	/	0	/	/	/	/
O=C(COC(=O)c1ccc2c(c1)OCO2)Nc1ccccc1	-20	-4	84*	4	1	81*
O=C(COCc1ccncc1)N1CCN(c2ccc(F)cc2Cl)CC1	/	10	/	/	/	/
COC(=O)c1c(-c2c(Cl)cccc2Cl)noc1NC(=O)NN1CCCCC1	7	-4	75*	5	5	68*
Cc1ccc(C(=O)OCC(=O)NCC(F)(F)F)cc1C	-2	0	53*	-4	7	50*
COc1cccc(NC(=O)COC(=O)/C=C/c2c(C)nn(-c3ccccc3)c2C)c1	10	5	78*	-3	-9	80*
CCN(c1ccccc1)S(=O)(=O)c1cc(NC(=O)COC(=O)C2CC2)ccc1Cl	2	-10	69*	0	3	59*
SMILES	Apaf-1 inh	TDP2 absorb	PAFAH2 FP inh	PAFAH1B3 inh	PAFAH1B2 FP inh	PAFAH2 confirm
Cc1ccc(NC(=O)[C@@H](Cc2ccccc2)NC(=O)[C@H]2O[C@@H](n3ccc(=O)[nH]c3=O)[C@H](O)[C@@H]2O)cc1C	/	6	/	/	/	/
CC(=O)c1ccccc1NC(=O)COC(=O)/C=C/c1ccc(C)o1	-6	-11	31*	1	2	24
COCCCNC1=C(Cl)C(=O)c2ccccc2C1=O	33	22	0	9	6	/
CC1CCCC(NC(=O)COC(=O)c2n[nH]c3ccccc23)C1C (stereo unspecified)	7	5	79*	5	5	72*
COc1ccc(C(=O)OCC(=O)Nc2c(C)cccc2C)cc1	1	-8	67*	2	0	60*
Cc1ccc(NC(=O)COC(=O)c2ccc(Cl)nc2)cc1S(=O)(=O)N1CCCCC1	8	-10	36*	-1	-1	38*
O=C(COC(=O)C1CCC1)Nc1ccc(OC(F)F)cc1	12	-1	16	-3	4	/
COC(=O)[C@]12C[C@H](CC(=O)NCc3cccc(C(F)(F)F)c3)C(=O)N(Cc3cccc4ccccc34)C1=C[C@H](C(C)(C)C)O[C@@H]2C	/	-3	/	/	/	/
COc1ccc(CC2CCN(c3ncnc4sccc34)CC2)cc1	/	1	/	/	/	/
CCOc1ncccc1C(=O)OCC(=O)c1ccc(Cl)s1	4	-6	44*	8	4	17
CCOc1ccc(CCNC(=O)CN2C(=O)CCSc3ccccc32)cc1OCC	-1	-1	-6	4	1	/
COCCNC(=O)C[C@H]1CC[C@H]2[C@@H](COc3ccc(NC(=O)Nc4cccc(F)c4)cc3C(=O)N2C)O1	/	2	/	/	/	/
COc1cc(NC(=O)c2ccccc2)c(C)cc1NC(=O)CSc1nnc(-c2ccccc2F)n1-c1ccc(C)cc1	/	-8	/	/	/	/
CCN(CC)S(=O)(=O)c1ccc(Cl)c(NC(=O)COC(=O)c2cccn2C)c1	14	-8	31*	3	6	21
COc1cccc(C2C(C(=O)c3cc4ccccc4o3)=C(O)C(=O)N2c2cc(C)on2)c1OC (stereo unspecified)	9	-4	36*	6	2	24
CC1CCN(S(=O)(=O)c2ccc(C(=O)N(C)C3CCS(=O)(=O)C3)cc2)CC1 (stereo unspecified)	6	-10	-2	7	13	/
O=C(OCC(=O)c1ccc(Br)s1)c1ccc(O)cc1	-3	4	66*	4	5	61*
Cc1ccc(C)n1-c1sccc1C(=O)O	/	/	46*	9	2	25
Cc1cc(O)c(CN(C)C)c2c1C(=O)/C(=C/c1ccco1)O2	3	14	3	18	2	/
COc1cc(/C=C/C(=O)OCC(=O)NCc2cccs2)ccc1OC(F)F	14	0	33*	3	-1	51*
CC(=O)C1=C(C)N(Cc2ccc(F)cc2)C(=S)NC1c1ccc(Cl)cc1 (stereo unspecified)	/	-1	/	/	/	/
CCCCNC(=O)C[C@H]1C[C@@]2(C(=O)OC)C(=C[C@H](C(C)(C)C)O[C@@H]2C)N(CCc2ccc(OC)c(OC)c2)C1=O	/	-11	/	/	/	/
Cc1ccc(NC(=O)CSc2nnc(-c3ccccc3F)n2-c2ccccc2)c(C)c1	/	-4	/	/	/	/
Cc1cc(C(=O)O[C@H]2CCC[C@@]3(C(=O)N(Cc4ccccc4)c4ccccc43)[C@H]2NC(=O)CCc2ccccc2)no1	/	-1	/	/	/	/
O=C(ON=C1CCN(S(=O)(=O)c2ccccc2)CC1)c1ccccc1	2	-14	91*	6	10	83*

Screening results deposited in PubChem BioAssay by several laboratories.
